Experimental findings from ChEMBL document CHEMBL1124368 (J Med Chem, 1989) are described below.

The structures appear in SMILES notation.

Series [1] relates to Mus musculus. Put plainly: Mean of weight gain from day 0 to day 24 at a dose of 12.5 mg/kg/day of compound. The format is functional. The arrangement: unit not given here. Put shortly:
(§1)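 M5076 reticulum cell sarcoma: 10⁶ cells implanted im into the left leg of female BDF₁ mice (groups of five) on day 0. Drug in 10–20% DMSO in arachis oil was given ip daily on days 1–17. Weight change is the mean weight gain from day 0 to day 24.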

The test system of series [2] is Mus musculus. As to the kind of experiment: Tumor volume in 20 days after tumor implantation at a dose of 25 mg/kg/day of compound. It is filed as functional. In a few lines: (§2)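 10⁶ M5076 reticulum cell sarcoma cells were injected im into the left leg of female BDF₁ mice, five per group, on day 0. Compound in 10–20% DMSO/arachis oil was dosed ip daily on days 1–17. Tumor volumes (mm³) were recorded on days 12, 16, 20 and 24 after implantation, with NM marking a tumor that could not be measured.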

Series [3] concerns Mus musculus. As to the kind of experiment: Ratio of tumor volume of test(T) animals compared to control(C) animals x 100 T/C(%)] at a dose of 12.50 mg/kg/day. It is filed as functional. In a few lines: (§3)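 M5076 reticulum cell sarcoma: 10⁶ cells implanted im into the left leg of female BDF₁ mice (groups of five) on day 0. Treatment was ip, daily on days 1–17, in 10–20% DMSO in arachis oil. T/C% is treated tumor volume over control tumor volume × 100.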

Series [4] concerns Mus musculus. Put plainly: Tumor volume in 24 days after tumor implantation at a dose of 25 mg/kg/day of compound. The format is functional. In a few lines: as §2
In series [5] the test system is Mus musculus. As to the kind of experiment: Tumor volume in 16 days after tumor implantation at a dose of 3.125 mg/kg/day of compound. It is filed as functional. In a few lines: as §2
In series [6] the test system is Mus musculus. Put plainly: Tumor volume in 20 days after tumor implantation at a dose of 3.125 mg/kg/day. The format is functional. Put shortly: as §2
Series [7] concerns Mus musculus. Put plainly: Tumor volume in 16 days after tumor implantation at a dose of 6.25 mg/kg/day of compound. It is filed as functional. Put shortly: as §2
Series [8] concerns Mus musculus. As to the kind of experiment: Ratio of tumor volume of test(T) animals compared to control(C) animals x 100 T/C(%)] at a dose of 25 mg/kg/day. It is filed as functional. In a few lines: as §3
Series [9] concerns Mus musculus. Put plainly: Tumor volume in 24 days after tumor implantation at a dose of 3.125 mg/kg/day. The format is functional. In a few lines:
as §2

Series [10] concerns Mus musculus. As to the kind of experiment: Mean of weight gain from day 0 to day 24 at a dose of 6.25 mg/kg/day. It is filed as functional. The arrangement: unit not given here. In a few lines:
as §1

Series [11] relates to Mus musculus. Put plainly: Tumor volume in 24 days after tumor implantation at a dose of 12.5 mg/kg/day. It is filed as functional. Put shortly:
as §2

For series [12], the system named is Mus musculus. Put plainly: Tumor volume in 24 days after tumor implantation at a dose of 6.25 mg/kg/day. The format is functional. Put shortly:
as §2

Series [13] has as its system Mus musculus. As to the kind of experiment: (§4) Mean of weight gain from day 0 to day 24 at a dose of 3.125 mg/kg/day of compound. The format is functional. Details: unit not given here. Put shortly:
as §1

Series [14] has as its system Mus musculus. As to the kind of experiment: Tumor volume in 16 days after tumor implantation at a dose of 12.5 mg/kg/day of compound. It is filed as functional. In a few lines:
as §2

For series [15], the system named is Mus musculus. Put plainly: Tumor volume in 16 days after tumor implantation at a dose of 25 mg/kg/day of compound. The format is functional. In a few lines: as §2
The test system of series [16] is Mus musculus. As to the kind of experiment: Tumor volume in 20 days after tumor implantation at a dose of 12.5 mg/kg/day of compound. The format is functional. In a few lines: as §2
In series [17] the test system is Mus musculus. As to the kind of experiment: Mean of weight gain from day 0 to day 24 at a dose of 25 mg/kg/day of compound. It is filed as functional. The arrangement: unit not given here. In a few lines:
as §1

Series [18] concerns Mus musculus. Put plainly: Ratio of tumor volume of test(T) animals compared to control(C) animals x 100 T/C(%)] at a dose of 3.125 mg/kg/day. It is filed as functional. In a few lines:
as §3

In series [19] the test system is Mus musculus. As to the kind of experiment: Tumor volume in 20 days after tumor implantation at a dose of 6.25 mg/kg/day of compound. The format is functional. Put shortly: as §2
In series [20] the test system is Mus musculus. As to the kind of experiment: Ratio of tumor volume of test(T) animals compared to control(C) animals x 100 T/C(%)] at a dose of 6.25 mg/kg/day. The format is functional. Put shortly:
as §3

In series [21] the test system is Mus musculus. Put plainly: Tumor volume in 24 days after tumor implantation at a dose of 3.125 mg/kg/day of compound. It is filed as functional. In a few lines: as §2
In series [22] the test system is Mus musculus. The description is as §4. The format is functional. In a few lines:
as §1

The test system of series [23] is Mus musculus. As to the kind of experiment: Tumor volume in 12 days after tumor implantation at a dose of 6.25 mg/kg/day of compound. The format is functional. In a few lines:
as §2

In series [24] the test system is Mus musculus. As to the kind of experiment: Ratio of tumor volume of test(T) animals compared to control(C) animals x 100T/C(%)] at a dose of 3.125 mg/kg/day of compound. As to conditions: in vivo. The format is organism-based. In a few lines:
as §3

The test system of series [25] is Mus musculus. Put plainly: Tumor volume in 12 days after tumor implantation at a dose of 3.125 mg/kg/day of compound. The format is functional. Put shortly: as §2
The subject of series [26] is Mus musculus. As to the kind of experiment: Tumor volume in 20 days after tumor implantation at a dose of 3.125 mg/kg/day of compound. It is filed as functional. In a few lines: as §2
In series [27] the test system is Mus musculus. As to the kind of experiment: Number of survivors versus treated on day 24 at a dose of 6.25 mg/kg/day of compound; none of them survived(0/5). The format is functional.
Series [28] concerns Mus musculus. Put plainly: Ratio of tumor volume of test(T) animals compared to control(C) animals x 100 T/C(%)] at a dose of 3.125 mg/kg/day of compound; maximal activity for this system. The format is […], organism-based. As to conditions: in vivo. Put shortly:
as §3

Series [29] relates to Mus musculus. As to the kind of experiment: Tumor volume in 24 days after tumor implantation at a dose of 3.125 mg/kg/day of compound; NM=tumor not measureable. It is filed as functional, organism-based. Put shortly: as §2
The test system of series [30] is Mus musculus. Put plainly: Mean of weight gain from day 0 to day 24 at a dose of 3.125 mg/kg/day of compound (maximum activity noticed). It is filed as functional. Put shortly: as §1
For series [31], the system named is Mus musculus. Put plainly: Number of survivors treated on day 24 at a dose of 25 mg/kg/day of compound expressed as ratio of (test/control); none of them survived(0/5). It is filed as functional.
In series [32] the test system is Mus musculus. Put plainly: Number of survivors versus treated on day 24 at a dose of 12.5 mg/kg/day of compound; none of them survived(0/5). It is filed as functional.
Series [33] has as its system Mus musculus. As to the kind of experiment: Tumor volume in 20 days after tumor implantation at a dose of 3.125 mg/kg/day of compound; NM=tumor not measureable. It is filed as functional, organism-based. Put shortly:
as §2

Series [34] relates to Mus musculus. As to the kind of experiment: Tumor volume in 16 days after tumor implantation at a dose of 3.125 mg/kg/day of compound; NM=tumor not measureable. It is filed as functional, organism-based. In a few lines:
as §2

The test system of series [35] is Mus musculus. Put plainly: Tumor volume in 12 days after tumor implantation at a dose of 3.125 mg/kg/day of compound; NM=tumor not measureable. It is filed as functional, organism-based. Put shortly:
as §2

Series [36] has as its system Mus musculus. Put plainly: Mean of weight gain from day 0 to day 24 at a dose of 50 mg/kg/day of compound. The format is functional. Put shortly:
as §1

The subject of series [37] is Mus musculus. As to the kind of experiment: Ratio of tumor volume of test (T) animals compared to control (C) animals x 100 T/C(%)] at a dose of 50 mg/kg/day of compound. The format is functional. In a few lines: as §3
For series [38], the system named is Mus musculus. Put plainly: Tumor volume in 24 days after tumor implantation at a dose of 50 mg/kg/day of compound. It is filed as functional. Put shortly: as §2
In series [39] the test system is Mus musculus. As to the kind of experiment: Tumor volume in 12 days after tumor implantation at a dose of 12.5 mg/kg/day of compound. It is filed as functional. Put shortly:
as §2

Series [40] relates to Mus musculus. Put plainly: Mean of weight gain from day 0 to day 24 in the mice at a dose of 50 mg/kg/day of compound. It is filed as functional. In a few lines: as §1

In the case of `CCc1nc(N)nc(N)c1-c1ccc(NCc2ccc(C)cc2)c([N+](=O)[O-])c1`, the Weight change was determined as 2.4 in series [1], 2.1 in series [10], 3 in series [13] and 2.4 in series [17]. Also, the Tumor volume in series [2] amounted to 426 mm**3; in series [4] it was 514 mm**3; in series [5], 596 mm**3; in [6], 1581 mm**3; in series [7], 270 mm**3; in [9], 1881 mm**3. The Tumor volume in series [11] was determined as 641 mm**3; in [12], 1099 mm**3; in series [14], 198 mm**3; in [15], 180 mm**3; in series [16], 385 mm**3; in series [19], 704 mm**3. The Antitumor activity in [3] is recorded as 24%; in [8], 20%; in [18] it was 76%; in series [20], 44%.

The T/C is the result in the treated group divided by that in the control group, in per cent. As for `CN(Cc1cnc2nc(N)nc(N)c2n1)c1ccc(C(=O)N[C@@H](CCC(=O)O)C(=O)O)cc1` [METHOTREXATE], the Tumor volume stood at 987 mm**3 in series [5]; 389 mm**3 in series [7]; 2270 mm**3 in [21]; 347 mm**3 in [23]; 411 mm**3 in series [25]; 1914 mm**3 in [26]. Further, the Weight change in [22] is 3.9. In addition, the T/C in series [24] came to 92%.

`Cc1nc(N)nc(N)c1-c1ccc(Cl)c(Cl)c1` [METOPRINE]: the Survivors in [27], in series [31] and in series [32] was 0 in each case. Also, the T/C in series [28] is recorded as less than 8%. The Tumor volume result in [29], in series [33], in series [34] and in series [35] was “Not measurable” each time. This molecule also showed a Weight change in series [30] of 4.9.

Regarding `CCc1nc(N)nc(N)c1-c1ccc(NCc2ccc(Cl)c(Cl)c2)c([N+](=O)[O-])c1`, the Weight change is recorded as 3 in series [1]; 2.9 in series [36]; 3.5 in series [10]; 3.6 in series [13]; 2.7 in [17]. For the same molecule, the Antitumor activity in series [3] is 16%; in series [8], less than 8%; in [37] it was less than 8%; in series [18], 48%; in series [20], 36%. The Tumor volume in series [5] is recorded as 498 mm**3; in [6] it was 858 mm**3; in series [7] it was 256 mm**3; in [9] it was 1173 mm**3; in series [11] it was 395 mm**3; in series [12] it was 851 mm**3. For the same molecule, the Tumor volume in series [16] is 216 mm**3; in series [25], 216 mm**3; in [19] it was 385 mm**3.

As for `CCCCNc1ccc(-c2c(N)nc(N)nc2CC)cc1[N+](=O)[O-]`, the Weight change in [1] stood at 3.6; in [10] it was 5.4; in series [13], 8.2; in [17], 3.7; in [40], 2.7. Further, the Antitumor activity is 41% in series [3]; 22% in series [8]; 15% in series [37]; 78% in [18]; 70% in [20]. The Tumor volume in [4] was determined as 638 mm**3; in [5], 622 mm**3; in series [38], 368 mm**3; in series [6], 1176 mm**3; in series [7] it was 438 mm**3; in [9], 2143 mm**3. For the same molecule, the Tumor volume in series [11] was found to be 1061 mm**3; in [12] it was 1920 mm**3; in series [14], 283 mm**3; in [23] it was 212 mm**3; in [16], 496 mm**3; in series [39], 180 mm**3. Also, the Tumor volume in [25] came out at 271 mm**3; in [19], 913 mm**3.
